Consider six compounds from PMC4227764 (Nucleic Acids Research, 2014).

Broadly, the IC50 is the concentration that gives 50% inhibition. As usually defined, the Kd is the equilibrium constant for the complex coming apart. Broadly, the Ki is the equilibrium dissociation constant of an inhibitor or competing ligand from its target.

Like-named read-outs stand apart in the source and are kept apart here.

In one assay the target is T1, B. subtilis RNase P (Bacillus subtilis, UniProt P25814).
T1 sequence (P25814 1-116): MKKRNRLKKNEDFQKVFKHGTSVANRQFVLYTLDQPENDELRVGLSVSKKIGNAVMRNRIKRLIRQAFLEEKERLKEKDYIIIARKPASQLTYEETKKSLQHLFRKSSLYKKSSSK
As to the kind of experiment: RNase P cleavage activity in response to HTS reagents. It counts as biochemical. Summed up:
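B. subtilis holoenzyme formed by adding P protein to refolded P RNA, 30 min at 37°C. Enzyme pre-incubated 30 min with 2% DMSO at 30°C. Reaction started with an equal volume of Fl-pre-tRNAAsp substrate, quenched with 80 mM CaCl2 at various times. Fluorescence polarization read at λex 485 nm / λem 520 nm.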

Assay [1] has as its target Bacillus subtilis RNase P. It counts as biochemical. The settings on record: read-out: IC50 for inhibition of RNase P; Buffer B (pH 7.2, 10 mM MgCl2, 100 mM KCl), 50 nM Fl-pre-tRNA^Asp, 0.4 nM RNase P, 4 nM P protein, 37°C.
The test system of a further assay is Fl-pre-tRNA^Asp. Briefly: FA titration: binding of compounds to Fl-pre-tRNA^Asp. Also noted: species or system Bacillus subtilis. The settings on record: for change in anisotropy (ΔFA) upon binding to Fl-pre-tRNA^Asp: Figure 4A, buffer B; for Kd: read-out: Kd for Fl-pre-tRNA^Asp, 37°C. The gist of the method: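 RNA first heat-denatured 3 min at 95°C, then refolded at 37°C. Kd taken from the dependence of the FA signal on compound concentration. Competition run at fixed compound with varied yeast tRNAMix in buffer B.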

The test system of a further assay is Escherichia coli RNase P. The settings on record: cited from earlier work.
Assay [2] has as its target Dictyostelium discoideum RNase P. The settings on record: read-out: Ki (non-competitive); cited from earlier work.
The next assay concerns the target native yeast tRNA^Phe. Particulars: cited from earlier work.
Where [3] appears, read: Buffer B + 12 mg/ml yeast tRNA^Mix.
The mark [4] stands for this setting: Buffer B, 50 nM Fl-pre-tRNA^Asp.

On to `C[S+](C)[O-]` [DMSO, dimethyl sulfoxide], for which the “inhibition of RNase P activity” value on B. subtilis RNase P (2% DMSO) amounted to 20%.
`NC[C@H]1O[C@H](O[C@H]2[C@H](O)[C@@H](O[C@H]3O[C@H](CO)[C@@H](O)[C@H](N)[C@H]3O)[C@H](N)C[C@@H]2N)[C@H](N)[C@@H](O)[C@@H]1O` [KanB, kanamycin B]: the IC50 in assay [1] was determined as 52 ± 6 µM. For the same compound, the “change in anisotropy (ΔFA) upon binding to Fl-pre-tRNA^Asp” value in the assay on Fl-pre-tRNA^Asp is about 35 mA. For the same compound, the figures for the Kd on Fl-pre-tRNA^Asp (setting [3]) and at Fl-pre-tRNA^Asp (setting [4]) were 540 ± 60 µM and 220 ± 20 µM, respectively.
With `NC[C@@H]1O[C@H](O[C@H]2[C@@H](O)[C@H](O[C@@H]3[C@@H](O)[C@H](N)C[C@H](N)[C@H]3O[C@H]3O[C@H](CN)[C@@H](O)[C@H](O)[C@H]3N)O[C@@H]2CO)[C@H](N)[C@@H](O)[C@@H]1O` [NeoB, neomycin B], the IC50 in assay [1] was 23 ± 3 µM; with Escherichia coli RNase P, 60 µM. Moreover, the “change in anisotropy (ΔFA) upon binding to Fl-pre-tRNA^Asp” value in the assay with Fl-pre-tRNA^Asp was about 50 mA. Moreover, the Kd is 100 ± 20 µM at Fl-pre-tRNA^Asp (setting [3]), 90 ± 5 µM on Fl-pre-tRNA^Asp (setting [4]) and 90 µM at native yeast tRNA^Phe. In addition, the Ki in assay [2] is 143 µM.
Take `COc1ccc(C[C@H](N)C(=O)N[C@H]2[C@@H](O)[C@H](n3cnc4c(N(C)C)ncnc43)O[C@@H]2CO)cc1` [puromycin]: in the assay with Escherichia coli RNase P, the IC50 is about 3000 µM.
As to Spiramycin, the “effect on steady-state turnover” value with Escherichia coli RNase P is listed as “activate the steady-state turnover”.
Take nonidet P-40 [NP-40]: the “effect on RNase P activity” value at B. subtilis RNase P (0.01–0.1% v/v) is recorded as “unaffected”.
